Calls of active or inactive are those of the source. The calls are words filed in the database; no cut-off is given here.
Legend:
D(3) dopamine receptor = D(3) dopamine receptor (Homo sapiens, UniProt P35462); assay: Displacement of [3H]spiperone from human D3 receptor expressed in CHO-K1 cells by radioligand competitive binding analysis; type: cell-based
[1] = Displacement of [3H]spiperone from human D4.2 receptor expressed in CHO-K1 cells by radioligand competitive binding analysis; type: cell-based
How it was run: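 Competition for [3H]-spiperone on membranes from CHO-K1 cells stably expressing human D4.2 receptor, with nonspecific binding set by 25 μM haloperidol. Six concentrations run, from 1 nM to 100 μM or 0.1 nM to 10 μM. Curves fitted to a single-site model, and Ki derived using radioligand concentration and Kd from saturation binding. Clozapine reference. n = 2, mean SEM.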

CHO-K1 = assay: Displacement of [3H]spiperone from human D4.2 receptor expressed in CHO-K1 cells at 10 uM by radioligand competitive binding analysis relative to control; type: cell-based
How it was run: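 Membranes from CHO-K1 cells stably expressing human D4.2 receptor. Radioligand [3H]-spiperone. Nonspecific binding defined with 25 μM haloperidol. […] Clozapine served as reference competitor. n = 2, mean SEM.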

D(2) dopamine receptor [2] = target: T1, D(2) dopamine receptor (Homo sapiens, UniProt P14416); assay: Agonist activity at human D2S receptor expressed in CHOK1 cells assessed as inhibition of forskolin induced cAMP production by measuring Emax for cAMP accumulation at 10 uM preincubated for 10 mins followed by forskolin addition and measured after 5 mins by HTRF assay relative to quinpirole (reference value: 98.8 +/- 0.6%); type: functional, cell-based
How it was run: (§1)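 CHO-K1 cells stably transfected with human D2S cDNA, kept in 500 μg/mL G418. Cells in stimulation buffer with 500 μM IBMX took compound for 10 min at 37 °C, then forskolin (10 μM) for 5 min. Intracellular cAMP read by HTRF. Efficacy is percent of maximal quinpirole response. Basal cAMP from wells lacking compound, quinpirole and forskolin. n = 3−4 independent experiments in triplicate, mean SEM.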

D(2) dopamine receptor [3] = target: T1, D(2) dopamine receptor; assay: Agonist activity at human D2S receptor expressed in CHOK1 cells assessed as inhibition of forskolin induced cAMP production by measuring Emax for cAMP accumulation at 100 uM preincubated for 10 mins followed by forskolin addition and measured after 5 mins by HTRF assay relative to quinpirole; type: functional, cell-based; how it was run: as §1
D(2) dopamine receptor [4] = target: T1, D(2) dopamine receptor; assay: Displacement of [3H]spiperone from human D2S receptor expressed in CHO-K1 cells by radioligand competitive binding analysis; type: cell-based
D(2) dopamine receptor [5] = target: T1, D(2) dopamine receptor; assay: Agonist activity at human D2S receptor expressed in CHOK1 cells assessed as inhibition of forskolin induced cAMP production preincubated for 10 mins followed by forskolin addition and measured after 5 mins by HTRF assay relative to control; type: functional, cell-based
D(2) dopamine receptor [6] = target: T1, D(2) dopamine receptor; assay: Agonist activity at human D2S receptor expressed in CHOK1 cells assessed as inhibition of forskolin induced cAMP production at 10 uM preincubated for 10 mins followed by forskolin addition and measured after 5 mins in presence of low concentration of quinpirole by HTRF assay; type: functional, cell-based
How it was run: (§2)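 CHO-K1 cells stably transfected with human D2S (short isoform) cDNA. Test compound (10 μM) was added at the same time as quinpirole (10 pM to 100 μM). Cells were in stimulation buffer with 500 μM IBMX for 10 min at 37 °C, then 10 μM forskolin for 5 min. cAMP was read by HTRF, with basal wells lacking all additions. n = 3−4 independent experiments, in triplicate.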

D(2) dopamine receptor [7] = target: T1, D(2) dopamine receptor; assay: Antagonist activity at human D2S receptor expressed in CHOK1 cells assessed as suppression of quinpirole-induced inhibition of forskolin induced cAMP production at 10 uM preincubated for 10 mins followed by forskolin addition and measured after 5 mins in presence of 100 nM quinpirole by HTRF assay relative to quinpirole EC50; type: functional, cell-based; how it was run: as §2

T1 sequence (P14416 whole entry): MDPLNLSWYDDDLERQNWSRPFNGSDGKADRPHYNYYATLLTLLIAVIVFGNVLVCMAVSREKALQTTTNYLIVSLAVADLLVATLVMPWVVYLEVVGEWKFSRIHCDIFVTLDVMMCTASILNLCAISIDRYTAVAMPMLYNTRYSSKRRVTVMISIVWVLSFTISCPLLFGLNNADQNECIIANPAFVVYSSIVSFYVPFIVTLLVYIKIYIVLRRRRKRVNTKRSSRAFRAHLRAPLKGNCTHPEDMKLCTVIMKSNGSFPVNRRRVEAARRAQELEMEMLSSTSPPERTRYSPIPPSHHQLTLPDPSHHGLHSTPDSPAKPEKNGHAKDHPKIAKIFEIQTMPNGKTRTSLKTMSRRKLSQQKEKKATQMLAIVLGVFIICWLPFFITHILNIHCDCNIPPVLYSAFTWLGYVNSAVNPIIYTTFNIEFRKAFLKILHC
Chain of D(3) dopamine receptor (P35462 whole entry): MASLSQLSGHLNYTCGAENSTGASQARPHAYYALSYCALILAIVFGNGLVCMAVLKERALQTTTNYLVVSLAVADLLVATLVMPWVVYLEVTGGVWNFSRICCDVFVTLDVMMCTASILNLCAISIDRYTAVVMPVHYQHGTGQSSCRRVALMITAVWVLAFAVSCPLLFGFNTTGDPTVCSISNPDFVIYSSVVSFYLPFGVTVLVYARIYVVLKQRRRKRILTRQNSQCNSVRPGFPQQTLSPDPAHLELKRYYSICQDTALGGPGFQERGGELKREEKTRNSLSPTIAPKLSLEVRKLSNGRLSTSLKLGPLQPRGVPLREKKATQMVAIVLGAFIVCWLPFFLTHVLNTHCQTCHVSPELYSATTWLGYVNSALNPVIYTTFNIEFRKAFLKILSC

Structure (SMILES): CN1CCc2cc(O)c(O)c3c2C1Cc1ccccc1-3 (stereo not drawn)
- Activity (D(3) dopamine receptor): Dose-dependent effect
- Ki (D(3) dopamine receptor): 838 nM
- Activity [1]: Dose-dependent effect
- Ki [1]: 551 nM
- pKi [1]: 6.26
- inhibition (CHO-K1): 73%
- Emax (D(2) dopamine receptor [2]): 50.7%
- Emax (D(2) dopamine receptor [3]): 92.7%

Structure (SMILES): CN1CCc2cc(O)c(O)cc2C1Cc1ccccc1Br (stereo not drawn)
- Ki (D(2) dopamine receptor [4]): 286 nM
- Activity (D(3) dopamine receptor): Dose-dependent effect
- Ki (D(3) dopamine receptor): 197 nM
- Activity [1]: Dose-dependent effect
- Ki [1]: 13.8 nM
- pKi [1]: 7.86
- inhibition (CHO-K1): 96%
- Emax (D(2) dopamine receptor [2]): 31.9%
- Emax (D(2) dopamine receptor [3]): 48.4%
- EC50 (D(2) dopamine receptor [5]): 2950 nM
- Activity (D(2) dopamine receptor [6]): Active
- fold change (FC) (D(2) dopamine receptor [7]): 35

Structure (SMILES): CN1CCN(C2=Nc3cc(Cl)ccc3Nc3ccccc32)CC1 [CLOZAPINE]
- Ki [1]: 56.9 nM
- pKi [1]: 7.25
- inhibition (CHO-K1): 96%
